In ChEMBL document CHEMBL4261518, “Side chain-functionalized aniline-derived ursolic acid derivatives as multidrug resistance reversers that block the nuclear factor-kappa B (NF-κB) pathway and cell proliferation” (Medchemcomm, 2017) one finds IC50 and Activity data, which are given here for 19 compounds.

Series [1] in a line: Cytotoxicity against human SPCA2 cells after 48 hrs by MTT assay. In kind it is functional, cell-based. The note with it: SPCA2, 48 h. The gist of the method:
(§1)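 Cells grown overnight in DMEM + 10% FBS at 37 °C under 5% CO2, then given a range of compound concentrations for 48 h. MTT added for about 4 h, medium replaced by DMSO, absorbance read at 570/630 nm. IC50 reported as mean ± SD of five independent experiments.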

For series [2], the system named is L02. The series can be described thus: Cytotoxicity against human HL7702 cells after 48 hrs by MTT assay. The note with it: L02, 48 h. In kind it is cell-based. The method, boiled down: as §1
A general note: Tetrazolium assays rely on reduction of a dye to a coloured formazan, in cell work by metabolically active cells.

The nature of series [3]: Inhibition of TNFalpha-induced NF-kB (unknown origin) activation expressed in human NCI-H460 cells after 7 hrs by luciferase reporter gene assay. In kind it is cell-based. The note with it: NCI-H460, 7 h. The method, boiled down: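 NCI-H460 cells transiently co-transfected with pNF-κB-Luc reporter and pSV-β-galactosidase internal control by lipofectamine. Medium changed after 6 h, then 6 h further culture. TNF-α (15 ng ml–1) plus compound given together for 7 h. Luciferase ratio to TNF-α-only cells, corrected for non-TNF background and viability. IC50 from sigmoidal variable-slope fit.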
On the technique in general: In a reporter assay the amount or activity of a reporter protein is the signal.

In series [4] the test system is NCI-H460. Description: Cytotoxicity against human NCI-H460 cells after 48 hrs by MTT assay. Format: functional, cell-based. The note with it: NCI-H460, 48 h. The gist of the method: as §1
Series [5] deals with MGC-803. The series can be described thus: Cytotoxicity against human MGC803 cells after 48 hrs by MTT assay. Format: functional, cell-based. The note with it: MGC-803, 48 h. The gist of the method: as §1
The test system of series [6] is NCI-H460. The series can be described thus: Cytotoxicity against human NCI-H460 cells harboring pNF-kB-Luc assessed as reduction in cell viability after 7 hrs by MTT assay relative to control. Set-up: concentration or dose not given beside the values. Conditions: nci-h460, 7 h.
In series [7] the test system is A549. Description: Cytotoxicity against human A549 cells after 48 hrs by MTT assay. The note with it: A549, 48 h. Format: functional, cell-based. The method, boiled down: as §1
In series [8] the test system is T-24. The series can be described thus: Cytotoxicity against human T24 cells after 48 hrs by MTT assay. Format: functional, cell-based. The note with it: T-24, 48 h. The gist of the method:
as §1

In series [9] the test system is HepG2. The series can be described thus: Cytotoxicity against human HepG2 cells after 48 hrs by MTT assay. Format: functional, cell-based. The note with it: HepG2, 48 h. The gist of the method:
as §1

A short description of series [10]: Cytotoxicity against human HepG2/DOX cells after 48 hrs by MTT assay. Format: functional, cell-based. The method, boiled down: as §1
The nature of series [11]: Cytotoxicity against human NCI-H460/DOX cells after 48 hrs by MTT assay. In kind it is functional, cell-based. Conditions: NCI-H460, 48 h. The method, boiled down:
as §1

As to `C[C@H]1[C@H](C)CC[C@]2(C(=O)O)CC[C@]3(C)C(=CC[C@@H]4[C@@]5(C)CC[C@H](O)C(C)(C)[C@@H]5CC[C@]43C)[C@H]12` [URSOLIC ACID], the half-inhibitory concentration (IC50) (in general, the concentration at which inhibition is half-maximal) was 30.2 µM in series [1]; above 50 µM in series [2]; above 20 µM in [3]; 32.2 µM in [4]; 27.6 µM in series [5]. Also, the Activity in [6] is below 5%.

Turning to `COc1cc(NC(=O)COC(=O)[C@]23CC[C@@H](C)[C@H](C)[C@H]2C2=CC[C@@H]4[C@@]5(C)CCC(=O)C(C)(C)[C@@H]5CC[C@@]4(C)[C@]2(C)CC3)cc(OC)c1OC`, the IC50 in series [1] is 27.9 µM; in [2], above 50 µM; in [3], above 20 µM; in series [7], 35.8 µM; in series [8] it was 37.8 µM; in series [4] it was 39.6 µM. Further, in series [5], the half-maximal inhibitory concentration (IC50) came out at 38.7 µM. For the same compound, the Activity in series [6] is below 5%.

For the compound `COc1ccc(NC(=O)[C@]23CC[C@@H](C)[C@H](C)[C@H]2C2=CC[C@@H]4[C@@]5(C)CCC(=O)C(C)(C)[C@@H]5CC[C@@]4(C)[C@]2(C)CC3)cc1OC`, the IC50 was 28.4 µM in [1]; above 50 µM in series [2]; above 20 µM in series [3]; 38.7 µM in series [7]; 37.3 µM in series [8]; 30.2 µM in series [4]. Further, the IC50 in [5] is 32.5 µM. Also, the Activity in series [6] is recorded as below 5%.

Take `Cc1cccc(NC(=O)COC(=O)[C@]23CC[C@@H](C)[C@H](C)[C@H]2C2=CC[C@@H]4[C@@]5(C)CCC(=O)C(C)(C)[C@@H]5CC[C@@]4(C)[C@]2(C)CC3)c1`: the IC50 in [1], in series [2], in series [7], in series [8], in [4] and in series [5] was above 50 µM throughout.

For `C[C@H]1[C@H](C)CC[C@]2(C(=O)N3CCN(C)CC3)CC[C@]3(C)C(=CC[C@@H]4[C@@]5(C)CCC(=O)C(C)(C)[C@@H]5CC[C@]43C)[C@H]12`, the concentration for half-maximal inhibition (IC50) in [1] is 22.4 µM; in [2], above 50 µM; in [3], 15.5 µM; in [7], 23.4 µM; in series [8] it was 27.2 µM; in series [4] it was 19.2 µM. Besides, in [5], the concentration for half-maximal inhibition (IC50) worked out at 25.6 µM. Also, the Activity in series [6] was below 5%.

As to `COc1cccc2c1C(=O)c1c(O)c3c(c(O)c1C2=O)C[C@@](O)(C(=O)CO)C[C@@H]3O[C@H]1C[C@H](N)[C@H](O)[C@H](C)O1` [DOXORUBICIN], the values for the IC50 in series [9], in [10] and in series [11] were 6.91 µM, above 50 µM and above 50 µM, respectively.

Consider `COc1ccc(NC(=O)COC(=O)[C@]23CC[C@@H](C)[C@H](C)[C@H]2C2=CC[C@@H]4[C@@]5(C)CCC(=O)C(C)(C)[C@@H]5CC[C@@]4(C)[C@]2(C)CC3)cc1`, for which the IC50 in [1] was 19.4 µM; in series [2], above 50 µM; in series [3], 16 µM; in [7], 24.6 µM; in series [8] it was 26.2 µM; in series [4], 17.6 µM. For the same compound, the IC50 in series [5] was found to be 27.9 µM. The Activity in series [6] was below 5%.

Take `CC(=O)O[C@H]1CC[C@]2(C)[C@H]3CC=C4[C@@H]5[C@@H](C)[C@H](C)CC[C@]5(C(=O)Nc5cccc(C)c5)CC[C@@]4(C)[C@]3(C)CC[C@H]2C1(C)C`: the 50% inhibitory concentration (IC50) in [1], in series [2], in series [7], in series [8], in series [4] and in series [5] was above 50 µM in each case.

As to `COc1cc(NC(=O)[C@]23CC[C@@H](C)[C@H](C)[C@H]2C2=CC[C@@H]4[C@@]5(C)CCC(=O)C(C)(C)[C@@H]5CC[C@@]4(C)[C@]2(C)CC3)cc(OC)c1OC`, the IC50 is 29.9 µM in [1]; above 50 µM in series [2]; above 20 µM in [3]; 41.2 µM in series [7]; 39.8 µM in series [8]; 34.3 µM in series [4]. Also, the concentration for half-maximal inhibition (IC50) in series [5] stood at 40.1 µM. In series [6], the Activity is listed as below 5%.

Regarding `COc1cc(NC(=O)[C@]23CC[C@@H](C)[C@H](C)[C@H]2C2=CC[C@@H]4[C@@]5(C)CC[C@H](OC(C)=O)C(C)(C)[C@@H]5CC[C@@]4(C)[C@]2(C)CC3)cc(OC)c1OC`, the IC50 in series [1] is 28.7 µM; in series [2] it was above 50 µM; in series [3] it was 14.8 µM; in [7], 36.5 µM; in [8] it was 30.5 µM; in series [4], 21.1 µM. Also, in series [5], half-maximal inhibition (IC50) required 37.2 µM. Besides, the Activity in series [6] was below 5%.

`Cc1ccc(NC(=O)[C@]23CC[C@@H](C)[C@H](C)[C@H]2C2=CC[C@@H]4[C@@]5(C)CCC(=O)C(C)(C)[C@@H]5CC[C@@]4(C)[C@]2(C)CC3)cc1C`: the IC50 was 22.5 µM in series [1]; above 50 µM in series [2]; 15.2 µM in series [3]; 20.9 µM in [7]; 24.6 µM in series [8]; 19.4 µM in series [4]. In series [5], this compound returned a half-inhibitory concentration (IC50) of 21.4 µM. Moreover, the Activity in [6] was below 5%.

With `COc1cccc(NC(=O)[C@]23CC[C@@H](C)[C@H](C)[C@H]2C2=CC[C@@H]4[C@@]5(C)CC[C@H](OC(C)=O)C(C)(C)[C@@H]5CC[C@@]4(C)[C@]2(C)CC3)c1`, the IC50 in [1], in [2], in [7], in series [8], in series [4] and in series [5] was above 50 µM throughout.

In the case of `Cc1ccccc1NC(=O)COC(=O)[C@]12CC[C@@H](C)[C@H](C)[C@H]1C1=CC[C@@H]3[C@@]4(C)CCC(=O)C(C)(C)[C@@H]4CC[C@@]3(C)[C@]1(C)CC2`, the half-inhibitory concentration (IC50) was 18.7 µM in series [1]; above 50 µM in series [2]; 16.2 µM in series [3]; 16.2 µM in series [7]; 17.8 µM in [8]; 14 µM in series [4]. Also, in series [5], the IC50 worked out at 16.2 µM. Besides, the Activity in [6] was below 5%.

With `COc1ccc(NC(=O)COC(=O)[C@]23CC[C@@H](C)[C@H](C)[C@H]2C2=CC[C@@H]4[C@@]5(C)CCC(=O)C(C)(C)[C@@H]5CC[C@@]4(C)[C@]2(C)CC3)cc1OC`, the IC50 was 18.9 µM in series [1]; above 50 µM in [2]; above 20 µM in series [3]; 35.2 µM in [7]; 27.7 µM in series [8]; 22.8 µM in series [4]. Also, the IC50 in series [5] was 38.2 µM. Besides, the Activity in series [6] was below 5%.

For the compound `COc1cccc(NC(=O)COC(=O)[C@]23CC[C@@H](C)[C@H](C)[C@H]2C2=CC[C@@H]4[C@@]5(C)CCC(=O)C(C)(C)[C@@H]5CC[C@@]4(C)[C@]2(C)CC3)c1`, the IC50 in [1], in series [2], in series [7], in series [8], in series [4] and in [5] was above 50 µM in each case.

Turning to `COc1ccc(NC(=O)[C@]23CC[C@@H](C)[C@H](C)[C@H]2C2=CC[C@@H]4[C@@]5(C)CCC(=O)C(C)(C)[C@@H]5CC[C@@]4(C)[C@]2(C)CC3)cc1`, the concentration for half-maximal inhibition (IC50) in series [1] is 21.1 µM; in series [2], above 50 µM; in series [3], above 20 µM; in series [7], 39.9 µM; in series [8], 32.5 µM; in [4] it was 28.1 µM. In addition, the half-inhibitory concentration (IC50) in series [5] was 29.7 µM. In addition, the Activity in series [6] is reported as below 5%.

For `CC[C@@]1(O)C(=O)OCc2c1cc1n(c2=O)Cc2cc3cc(O)ccc3nc2-1` [HYDROXYCAMPTOTHECIN], the IC50 in series [1] is 12.6 µM; in series [2], 12.8 µM; in series [7] it was 2.75 µM; in [4] it was 16.6 µM.

As to `COc1ccc(NC(=O)[C@]23CC[C@@H](C)[C@H](C)[C@H]2C2=CC[C@@H]4[C@@]5(C)CC[C@H](OC(C)=O)C(C)(C)[C@@H]5CC[C@@]4(C)[C@]2(C)CC3)cc1OC`, the IC50 was 12.9 µM in [1]; above 50 µM in series [2]; 10.1 µM in [3]; 22.9 µM in series [7]; 24.7 µM in [8]; 11.9 µM in series [4]. The compound also yielded an IC50 in series [5] of 27.8 µM. Besides, the Activity in [6] was below 5%.

`Cc1cccc(NC(=O)[C@]23CC[C@@H](C)[C@H](C)[C@H]2C2=CC[C@@H]4[C@@]5(C)CCC(=O)C(C)(C)[C@@H]5CC[C@@]4(C)[C@]2(C)CC3)c1`: the IC50 in series [1], in series [2], in series [7], in series [8], in [4] and in [5] was above 50 µM each time.
